PubChem BioAssay
The source made the active and inactive calls.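 How the source made its calls, unless noted: active means GFP response above 150% of the DMSO level; inconclusive means fewer than 70 events counted for a yeast strain; inactive means the rest.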

Tests used:
[1] = RPL19A-GFP modulators, yeast TOR pathway, confirmation, cell-based, S. cerevisiae, flow cytometry, cherry picks, mother/daughter gates (AID 2270;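 active means GFP response below 50% of the DMSO control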); conditions: S. cerevisiae RPL19A-GFP strain, 3 h, at 10 µM, stronger effect = lower value, 100 = same GFP as DMSO wells
[2] = LAP4-GFP expression modulators in yeast, confirmation, cell-based, cherry picks, flow cytometry, mother/daughter gates (AID 2271;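 active means GFP response above 150% of the DMSO control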;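 further: ratio of sample to DMSO plate mean so 100% equals DMSO level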); conditions: S. cerevisiae LAP4-GFP strain, 3 h, at 10 µM, stronger effect = higher value, 100 means same as DMSO control
In short: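 Measured by: GFP by flow cytometry. Test system: GFP-fusion yeast strain. Input: yeast cells seeded at OD600 of 0.2. Timing: 30 °C, 3 h compound incubation, rotating. Buffer or medium: synthetic complete medium for yeast. Benchmarks: DMSO-only negative wells, rapamycin 400 ng/mL positive wells. Compound: 10 µM single dose.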

[3] = modulators of MEP2-GFP levels in yeast, confirmation, S. cerevisiae, flow cytometry GFP, cherry picks (AID 2272;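 active means GFP response above 150% of the DMSO control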;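 further: ratio of well signal to plate DMSO mean so 100% equals DMSO level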); conditions: S. cerevisiae MEP2-GFP strain, 3 h, at 10 µM, stronger effect = higher value
[4] = AGP1-GFP expression modulators, hit retest, confirmation, cell-based, flow cytometry, S. cerevisiae, cherry picks (AID 2273);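 further: median GFP channel fluorescence over the whole cell population gate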; conditions: S. cerevisiae AGP1-GFP strain, 3 h, at 10 µM
[5] = modulators of CIT2-GFP expression in yeast, confirmation, S. cerevisiae, GFP fusion, cherry picks, mother/daughter gates (AID 2274); conditions: S. cerevisiae CIT2-GFP strain, flow cytometry, 3 h, at 10 µM, stronger effect = higher value
[6] = measured here: daughter cell gate
[7] = measured here: mother cell gate
[8] = measured here: daughter cell gate response
[9] = measured here: mother cell gate response

| Compound | GFP response vs DMSO [1] | GFP response vs DMSO [1, 6] [%] | GFP response vs DMSO [1, 7] [%] | GFP response relative to DMSO [2] | GFP response relative to DMSO [2, 8] [%] | GFP response relative to DMSO [2, 9] [%] | GFP response vs DMSO [3] | GFP response, % of DMSO [4] | GFP response, % of DMSO [5] | GFP response, % of DMSO [5, 6] [%] | GFP response, % of DMSO [5, 7] [%] |
| --- | --- | --- | --- | --- | --- | --- | --- | --- | --- | --- | --- |
| Oc1ccc(/C=N/Nc2nc(-c3cccnc3)nc3ccccc23)c(O)c1 | 93.5% (inactive) | 95.3 | 94.6 | 83.8% (inactive) | 84.2 | 82.7 | 101% (inactive) | 101% (inactive) | 106% (inactive) | 108 | 105 |
| CCOC(=O)C(=CNNc1cccc(Cl)c1)C(=O)OCC | 103% (inactive) | 102 | 102 | 131% (inactive) | 125 | 137 | 111% (inactive) | 103% (inactive) | 103% (inactive) | 101 | 104 |
| Oc1c(Br)cc(Br)cc1C=NCc1ccccc1 | 101% (inactive) | 91.3 | 101 | 135% (inactive) | 105 | 137 | 112% (inactive) | 99.7% (inactive) | 104% (inactive) | 108 | 92.1 |
| O=S(=O)(c1ccccc1)N1N=C(c2cccs2)CC1c1ccc(F)cc1 (centres undefined) | 99.7% (inactive) | 97.8 | 100 | 97.4% (inactive) | 94.1 | 101 | 100% (inactive) | 104% (inactive) | 97.8% (inactive) | 96.5 | 98.7 |
| Cc1n[nH]c(C)c1N1C(=O)c2cccc3cc(Br)cc(c23)C1=O | 95.2% (inactive) | 95.9 | 97 | 99.5% (inactive) | 99.1 | 99.4 | 99% (inactive) | 105% (inactive) | 102% (inactive) | 101 | 99.3 |
| O=C(Cc1ccc(Cl)cc1)Nc1ccc(Br)cn1 | 103% (inactive) | 100 | 103 | 108% (inactive) | 106 | 111 | 118% (inactive) | 113% (inactive) | 105% (inactive) | 112 | 99.3 |
| COc1ccccc1NC(=O)c1ccc([N+](=O)[O-])o1 | 102% (inactive) | 102 | 101 | 120% (inactive) | 115 | 122 | 102% (inactive) | 99.3% (inactive) | 107% (inactive) | 108 | 106 |
| Cc1nc2ccccc2n2c(O)c(CC(=O)O)cc12 | 98.7% (inactive) | 98.5 | 99.3 | 103% (inactive) | 96.5 | 99.5 | 102% (inactive) | 98.9% (inactive) | 92.1% (inactive) | 96.4 | 85.1 |
| Cc1ccc(CS(=O)(=O)c2ncc(Cl)c(C(=O)Nc3nnc(C)s3)n2)cc1 | 99.6% (inactive) | 99.8 | 98.6 | 102% (inactive) | 104 | 104 | 101% (inactive) | 113% (inactive) | 103% (inactive) | 99.3 | 104 |
| Cc1ccc(N2C(=O)C(Cl)=C(NCc3ccccc3)C2=O)c(C)c1 | 96.2% (inactive) | 95.2 | 97 | 106% (inactive) | 104 | 107 | 101% (inactive) | 100% (inactive) | 94.4% (inactive) | 95.6 | 94.4 |
| O=C1c2ccsc2SCCN1Cc1ccc(Cl)cc1 | 93.6% (inactive) | 86 | 97 | 135% (inactive) | 128 | 144 | 91.3% (inactive) | 93.9% (inactive) | 82.2% (inactive) | 80.1 | 82.6 |
| COc1ccc(NC(=O)c2ccccc2NC(=O)c2ccccc2)cc1 | 98.4% (inactive) | 98.4 | 99.2 | 91.5% (inactive) | 94.4 | 89.7 | 96.2% (inactive) | 102% (inactive) | 103% (inactive) | 101 | 102 |
| CCOc1ccc(S(=O)(=O)N2CCc3ccccc3C2)cc1 | 99.7% (inactive) | 97.8 | 100 | 101% (inactive) | 95 | 102 | 97.5% (inactive) | 96.2% (inactive) | 92.1% (inactive) | 92.7 | 91 |
| COc1ccccc1N=Nc1ccc(O)c2ncccc12 | 104% (inactive) | 101 | 101 | 235% (active) | 203 | 223 | 132% (inactive) | 115% (inactive) | 158% (active) | 126 | 161 |
| O=S(=O)(c1ccccc1)c1ccc(C(F)(F)F)cn1 | 97.6% (inactive) | 98.3 | 97.8 | 96.1% (inactive) | 95.1 | 95.1 | 101% (inactive) | 101% (inactive) | 95.9% (inactive) | 96.8 | 95.7 |
| COc1cc(NC(=O)c2ccc(C)cc2C)ccc1NC(=O)c1cc2ccccc2o1 | 97.1% (inactive) | 95.9 | 94.4 | 97.7% (inactive) | 97.5 | 95.4 | 106% (inactive) | 105% (inactive) | 97.2% (inactive) | 101 | 97.1 |
| O=C(Sc1cccc2cccnc12)c1ccccc1Br | 96.8% (inactive) | 92.3 | 98.5 | 151% (active) | 144 | 153 | 122% (inactive) | 95.8% (inactive) | 114% (inactive) | 115 | 112 |

| Compound | GFP response vs DMSO [1] | GFP response vs DMSO [1, 6] [%] | GFP response vs DMSO [1, 7] [%] | GFP response relative to DMSO [2] | GFP response relative to DMSO [2, 8] [%] | GFP response relative to DMSO [2, 9] [%] | GFP response vs DMSO [3] | GFP response, % of DMSO [4] | GFP response, % of DMSO [5] | GFP response, % of DMSO [5, 6] [%] | GFP response, % of DMSO [5, 7] [%] |
| --- | --- | --- | --- | --- | --- | --- | --- | --- | --- | --- | --- |
| O=C(Oc1c(Cl)cc(Cl)c2cccnc12)c1cccc([N+](=O)[O-])c1 | 106% (inactive) | 92.9 | 108 | 244% (active) | 183 | 236 | 133% (inactive) | 101% (inactive) | 134% (inactive) | 121 | 131 |
| Cc1ccc(NC(=O)c2ccc([N+](=O)[O-])o2)cc1C | 100% (inactive) | 104 | 95.8 | 128% (inactive) | 111 | 127 | 110% (inactive) | 99.8% (inactive) | 100% (inactive) | 105 | 96 |
| Cc1cc(NCCCN2CCOCC2)n2nc(C)c(-c3ccc(F)cc3)c2n1 | 95.3% (inactive) | 95.9 | 95.6 | 104% (inactive) | 97.5 | 105 | 103% (inactive) | 101% (inactive) | 97.2% (inactive) | 95.8 | 99.3 |
| COc1ccc([N+](=O)[O-])c(S(=O)(=O)c2ccc(Cl)cc2)n1 | 84.5% (inactive) | 54.7 | 74.7 | 333% (active) | 173 | 309 | 136% (inactive) | 131% (inactive) | 93.4% (inactive) | 100 | 78.8 |
| O=[N+]([O-])c1ccc(N2CCN(CCO)CC2)cc1Sc1ccccn1 | 97.8% (inactive) | 99.5 | 98 | 94.1% (inactive) | 96 | 95.4 | 99.3% (inactive) | 96.1% (inactive) | 101% (inactive) | 101 | 102 |
| COc1cccc(C(=O)/C=C/c2ccc(SC)cc2)c1 | 98.6% (inactive) | 98.1 | 98.5 | 103% (inactive) | 104 | 103 | 100% (inactive) | 101% (inactive) | 99.7% (inactive) | 99.1 | 99.7 |
| COc1ccc(CN2CCN(c3ncccn3)CC2)c(C)c1C | 96.2% (inactive) | 98.1 | 95.2 | 100% (inactive) | 101 | 100 | 99.3% (inactive) | 100% (inactive) | 100% (inactive) | 101 | 102 |
| Cc1ccc(N2CCN(C(=O)c3ccccc3)CC2)c(C)c1 | 99% (inactive) | 99.4 | 99.5 | 95.4% (inactive) | 94.4 | 94 | 98.3% (inactive) | 94.3% (inactive) | 107% (inactive) | 106 | 106 |
| O=C(COc1c(Br)cc(Br)c2cccnc12)N1CCc2ccccc2C1 | 98.2% (inactive) | 97.8 | 97.2 | 140% (inactive) | 124 | 144 | 112% (inactive) | 93.2% (inactive) | 101% (inactive) | 102 | 95.6 |
| O=C(Nc1cccc(O)c1)c1ccccc1 | 94.6% (inactive) | 96.1 | 96.4 | 95.4% (inactive) | 97.6 | 95.1 | 98.3% (inactive) | 101% (inactive) | 98.3% (inactive) | 101 | 97.3 |
| COc1ccccc1OCCCc1c(C)n[nH]c1C | 119% (inactive) | 89.8 | 115 | 207% (active) | 104 | 205 | 130% (inactive) | 76.6% (inactive) | 114% (inactive) | 101 | 101 |
| C/C(=N\NC(=O)c1cccc(Br)c1)c1ccc(Br)cc1 | 96.7% (inactive) | 98.7 | 95 | 106% (inactive) | 97.5 | 107 | 103% (inactive) | 98.8% (inactive) | 98.6% (inactive) | 101 | 98.2 |
| O=C(c1ccc2ccccc2c1)N1CCN(c2ccc(O)cc2)CC1 | 101% (inactive) | 100 | 101 | 101% (inactive) | 102 | 101 | 106% (inactive) | 99.3% (inactive) | 103% (inactive) | 103 | 104 |
| Cc1ccc(C(=O)N2c3ccccc3NC(=O)C2C)cc1 (centres undefined) | 99.9% (inactive) | 98.1 | 100 | 102% (inactive) | 98.7 | 105 | 100% (inactive) | 100% (inactive) | 97.8% (inactive) | 94.8 | 98.7 |
| CCOc1ccc(C(=O)/C=C/c2ccccc2C(F)(F)F)cc1 | 98.2% (inactive) | 96.9 | 99 | 97.9% (inactive) | 99.2 | 96.1 | 100% (inactive) | 99.1% (inactive) | 104% (inactive) | 105 | 103 |
| CCC(=O)Nc1cccc(C(=O)/C=C/c2ccccc2)c1 | 102% (inactive) | 102 | 101 | 105% (inactive) | 102 | 106 | 109% (inactive) | 97.3% (inactive) | 97.3% (inactive) | 95.6 | 95.6 |
| O=C1/C(=C\c2ccccn2)SC(=S)N1Nc1ncc(C(F)(F)F)cc1Cl | 99.1% (inactive) | 98.3 | 99 | 98.8% (inactive) | 92.2 | 99.5 | 102% (inactive) | 94.9% (inactive) | 95% (inactive) | 94.6 | 93.3 |
